≈ marks a conversion by molar mass, not a printed value. *1 amine or outer side, *2 acyl side, *3 side chain or, on linkers, in order; H or OH if unused. Where a SMILES comes first, the peptide text is derived from it. [ ]: non-standard residue; d: D form. Phe(4-NH(5-NH2triazol-3-yl)) = Nc1nc(Nc2ccc(C[C@H](N)C(=O)O)cc2)n[nH]1; X1 = Nc1nc(Nc2ccc(C[C@@H](N[*:1])C(=O)[*:2])cc2)n[nH]1; dPhe(4-NHCONH2) = NC(=O)Nc1ccc(C[C@@H](N)C(=O)O)cc1; Phe(4-NHCONH2) = NC(=O)Nc1ccc(C[C@H](N)C(=O)O)cc1; d(hArg(Et2)) = CCN=C(NCC)NCCCC[C@@H](N)C(=O)O; hArg(Et2) = CCN=C(NCC)NCCCC[C@H](N)C(=O)O; dPhe(4-Cl) = N[C@H](Cc1ccc(Cl)cc1)C(=O)O; d2Nal = N[C@H](Cc1ccc2ccccc2c1)C(=O)O; Lys(iPr) = CC(C)NCCCC[C@H](N)C(=O)O; d3Pal = N[C@H](Cc1cccnc1)C(=O)O

We go through six molecules from ChEMBL document CHEMBL1134340, “GnRH antagonists: a new generation of long acting analogues incorporating p-ureido-phenylalanines at positions 5 and 6” (J Med Chem, 2001).

In assay [1] the target is T1, Gonadotropin-releasing hormone receptor (Homo sapiens, UniProt P30968).
T1 sequence (P30968 whole entry): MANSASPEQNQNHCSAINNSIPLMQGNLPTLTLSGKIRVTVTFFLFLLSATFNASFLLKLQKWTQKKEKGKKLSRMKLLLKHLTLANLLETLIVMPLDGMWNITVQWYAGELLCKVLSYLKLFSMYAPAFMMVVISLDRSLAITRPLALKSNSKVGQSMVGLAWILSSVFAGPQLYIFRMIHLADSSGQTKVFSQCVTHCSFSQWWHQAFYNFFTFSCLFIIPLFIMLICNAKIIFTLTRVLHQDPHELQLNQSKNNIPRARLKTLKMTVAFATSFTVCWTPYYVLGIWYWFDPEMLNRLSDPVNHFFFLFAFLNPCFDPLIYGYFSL
Description: Antagonism of human GnHR receptor, determined in a reporter gene assay in HEK293 cells. The class given is functional, cell-based. The essentials: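 HEK293 cells stably expressing cloned human GnRH receptor plus luciferase reporter under LH alpha subunit promoter, plated 24 h before assay. Compound in 1% DMSO added 10 min at 37 °C, then GnRH at 3 nM final; 5 h incubation, luciferase luminescence read. Six concentrations in duplicate; blank-subtracted cps as % of GnRH control; mean of two determinations.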

The target in assay [2] is T1, Gonadotropin-releasing hormone receptor. Briefly: Competitive antagonism of GnRH-induced response in the reporter gene assay. The class given is functional. The conditions noted are these: for Kb: read-out: pA2 (converted). The essentials:
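Same HEK293 human GnRH receptor luciferase reporter cells. Seven-point GnRH curve (10 µM to 10 pM final) run in duplicate without or with four to five increasing compound concentrations (10 min preincubation, 37 °C), then 5 h and luminescence. GnRH EC50 at each level by four-parameter logistic fit, giving pA2; mean of two determinations in duplicate.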

The species entered for assay [3] is Rattus norvegicus. Description: Compound was tested for inhibition of Leutenizing hormone release at 72 hours (long duration) in castrated male rat assay. It counts as functional. Set-up: concentration or dose not given beside the values. The gist of the method: (§1)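 Male Sprague-Dawley rats (180-200 g), castrated under ether 10 days earlier, 5 per group. 50 µg/rat given sc in 100 µL 40 mM phosphate buffer with 0.1% BSA and 0.6% DMSO; acyline run as internal standard. Tail blood taken predose and at 24, 48, 72, 96 (sometimes 120) h; plasma LH by RIA. Duration classed by >80% LH inhibition at each time.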

The species named for assay [4] is Rattus norvegicus. Briefly: Compound was tested for histamine release at a concentration of 10 ug/mL. It counts as functional. The gist of the method: (§2)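 Sprague-Dawley rat peritoneal mast cells, Percoll-purified, in heparinized balanced salt solution with albumin, pH 7.2. Cells exposed to compound or vehicle for 2 min at 37 °C. Supernatant histamine measured spectrofluorometrically after o-phthalaldehyde derivatization; pellets lysed for retained histamine. Reported as % of total histamine released, corrected for spontaneous release in vehicle.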

Assay [5] is filed under the species Rattus norvegicus. Briefly: Compound was tested for histamine release at a concentration of 100 ug/mL. It counts as functional. The essentials: as §2
The species named for assay [6] is Rattus norvegicus. Briefly: Compound was tested for histamine release at a concentration of 30 ug/mL. It counts as functional. The gist of the method:
as §2

The species entered for assay [7] is Rattus norvegicus. Description: Effective dose for histamine release was determined. It counts as functional. The gist of the method:
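ED50 for histamine release calculated from % release values across concentrations in rat peritoneal mast cell assay (2 min, 37 °C, o-phthalaldehyde fluorometric read-out, corrected for vehicle release).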

Assay [8] is filed under the species Rattus norvegicus. Briefly: Compound was tested for inhibition of Leutenizing hormone release at 96 hours (very long duration) in castrated male rat assay. The class given is functional. Also on record: concentration or dose not given beside the values. The gist of the method: as §1
The species entered for assay [9] is Rattus norvegicus. Description: Compound was tested for histamine release at a concentration of 300 ug/mL. It counts as functional. The essentials:
as §2

The species entered for assay [10] is Rattus norvegicus. Description: Compound was tested for inhibition of Leutenizing hormone release at 24 hours (very short duration) in castrated male rat assay; NI means no inhibition at 24 hr. It counts as functional, organism-based. The essentials: as §1
For assay [11], the species on record is Rattus norvegicus. Briefly: Compound was tested for inhibition of Leutenizing hormone release at 48 hours (intermediate duration) in castrated male rat assay. The class given is functional. The essentials:
as §1

In [1], `CC(=O)N[C@H](Cc1ccc2ccccc2c1)C(=O)N[C@H](Cc1ccc(Cl)cc1)C(=O)N[C@H](Cc1cccnc1)C(=O)N[C@@H](CO)C(=O)N[C@@H](Cc1ccc(NC(N)=O)cc1)C(=O)N[C@H](Cc1ccc(NC(N)=O)cc1)C(=O)N[C@@H](CC(C)C)C(=O)N[C@@H](CCCCNC(C)C)C(=O)N1CCC[C@H]1C(=O)N[C@H](C)C(N)=O` (Ac-[d2Nal][dPhe(4-Cl)][d3Pal]S[Phe(4-NHCONH2)][dPhe(4-NHCONH2)]L[Lys(iPr)]P[dA]-NH2) displayed an IC50 of 2.8 nM. The Kb in assay [2] was 1.58 nM. In the assay filed under Rattus norvegicus [3], this molecule returned an Inhibition of over 80%. The HR in the assay filed under Rattus norvegicus [4] is under 10%; in the assay listed under Rattus norvegicus [5], 153%; in the assay listed under Rattus norvegicus [6], 75%.

Regarding `CC(=O)N[C@H](Cc1ccc2ccccc2c1)C(=O)N[C@H](Cc1ccc(Cl)cc1)C(=O)N[C@H](Cc1cccnc1)C(=O)N[C@@H](CO)C(=O)N[C@@H](Cc1ccc(Nc2n[nH]c(N)n2)cc1)C(=O)N[C@H](Cc1ccc(Nc2n[nH]c(N)n2)cc1)C(=O)N[C@@H](CC(C)C)C(=O)N[C@@H](CCCCNC(C)C)C(=O)N1CCC[C@H]1C(=O)N[C@H](C)C(N)=O.CC(=O)O` [PRAZARELIX ACETATE] (Ac-[d2Nal][dPhe(4-Cl)][d3Pal]S[Phe(4-NH(5-NH2triazol-3-yl))][X1]L[Lys(iPr)]P[dA]-NH2), 6.9 nM corresponded to half-maximal inhibition in assay [1] (IC50). Moreover, in assay [2], the Kb is 1.58 nM. In addition, the Inhibition in the assay filed under Rattus norvegicus [3] is over 80%. In the assay filed under Rattus norvegicus [7], this molecule registered an ED50 of 19 µg/mL. Further, the HR was found to be 17% in the assay filed under Rattus norvegicus [4], 93% in the assay listed under Rattus norvegicus [5] and 70% in the assay listed under Rattus norvegicus [6].

As to `CC(=O)N[C@H](Cc1ccc2ccccc2c1)C(=O)N[C@H](Cc1ccc(Cl)cc1)C(=O)N[C@H](Cc1cccnc1)C(=O)N[C@@H](CO)C(=O)N[C@@H](Cc1ccc(NC(=O)[C@H]2CC(=O)NC(=O)N2)cc1)C(=O)N[C@H](Cc1ccc(NC(=O)[C@H]2CC(=O)NC(=O)N2)cc1)C(=O)N[C@@H](CC(C)C)C(=O)N[C@@H](CCCCNC(C)C)C(=O)N1CCC[C@H]1C(=O)N[C@H](C)C(N)=O`, the concentration for half-maximal inhibition (IC50) in assay [1] (hek293) stood at 7.7 nM. This molecule also gave a pA2 in [2] of 9. The molecule also yielded an Inhibition in the assay filed under Rattus norvegicus [8] of over 80%. Moreover, the HR is recorded as 69% in the assay listed under Rattus norvegicus [5] and 64% in the assay listed under Rattus norvegicus [9].

In the case of `CC(=O)Nc1ccc(C[C@@H](NC(=O)[C@@H](NC(=O)[C@H](CO)NC(=O)[C@@H](Cc2cccnc2)NC(=O)[C@@H](Cc2ccc(Cl)cc2)NC(=O)[C@@H](Cc2ccc3ccccc3c2)NC(C)=O)N(C)C(N)=O)C(=O)N[C@@H](CC(C)C)C(=O)N[C@@H](CCCCNC(C)C)C(=O)N2CCC[C@H]2C(=O)N[C@H](C)C(N)=O)cc1`, the NI result in the assay filed under Rattus norvegicus [10] is “no inhibition at 24 hr”.

On to `CC(=O)O.CC(=O)O.CC/N=C(\NCC)NCCCC[C@H](NC(=O)[C@H](CC(C)C)NC(=O)[C@@H](CCCCN/C(=N/CC)NCC)NC(=O)[C@H](Cc1ccc(O)cc1)NC(=O)[C@H](CO)NC(=O)[C@@H](Cc1cccnc1)NC(=O)[C@@H](Cc1ccc(Cl)cc1)NC(=O)[C@@H](Cc1ccc2ccccc2c1)NC(C)=O)C(=O)N1CCC[C@H]1C(=O)N[C@H](C)C(N)=O` [GANIRELIX ACETATE] (Ac-[d2Nal][dPhe(4-Cl)][d3Pal]SY[d(hArg(Et2))]L[hArg(Et2)]P[dA]-NH2), for which the ED50 in the assay filed under Rattus norvegicus [7] was determined as 11 µg/mL. Further, the results for the HR in the assay filed under Rattus norvegicus [4], in the assay listed under Rattus norvegicus [5] and in the assay filed under Rattus norvegicus [6] were 30%, 62% and 57%, respectively. The molecule further gave an Inhibition in the assay filed under Rattus norvegicus [11] of over 80%.

Consider `CC(=O)N[C@H](Cc1ccc2ccccc2c1)C(=O)N[C@H](Cc1ccc(Cl)cc1)C(=O)N[C@H](Cc1cccnc1)C(=O)N[C@@H](CO)C(=O)N[C@@H](Cc1ccc(NC(=O)[C@H]2CC(=O)NC(=O)N2)cc1)C(=O)N[C@H](Cc1ccc(NC(N)=O)cc1)C(=O)N[C@@H](CC(C)C)C(=O)N[C@@H](CCCCNC(C)C)C(=O)N1CCC[C@H]1C(=O)N[C@H](C)C(N)=O`, for which, in [1] (hek293), the half-inhibitory concentration (IC50) was 3 nM. The same molecule returned a pA2 in assay [2] of 8.8. The molecule also had an Inhibition in the assay filed under Rattus norvegicus [8] of over 80%. Also, the ED50 in the assay listed under Rattus norvegicus [7] was 170 µg/mL (≈ 104 µM). The HR in the assay listed under Rattus norvegicus [5] is on record as 54%; in the assay listed under Rattus norvegicus [9], 68%.
